According to ChEMBL document CHEMBL3804792, “Discovery and analgesic evaluation of 8-chloro-1,4-dihydropyrido[2,3-b]pyrazine-2,3-dione as a novel potent d-amino acid oxidase inhibitor” (Eur J Med Chem, 2016):
Activity calls are given as the source filed them.

Tests used:
D-amino-acid oxidase [1] = molecular target: D-amino-acid oxidase (Homo sapiens, UniProt P14920); assay: Inhibition of human recombinant DAAO using D-alanine as substrate assessed as pyruvate production incubated for 60 mins by microplate reader analysis
D-amino-acid oxidase [2] = molecular target: D-amino-acid oxidase (Rattus norvegicus, UniProt O35078); assay: Inhibition of rat spinal DAAO using D-alanine as substrate assessed as pyruvate production incubated for 60 mins by microplate reader analysis
D-amino-acid oxidase [3] = molecular target: D-amino-acid oxidase (Sus scrofa, UniProt P00371); assay: Inhibition of DAAO in porcine kidney homogenate using D-alanine as substrate assessed as pyruvate production incubated for 5 mins by microplate reader analysis
Rattus norvegicus [4] = species on record: Rattus norvegicus; assay: Effect on contralateral paw withdrawal in Wistar rat spinal nerve ligation-induced neuropathic pain model at 30 ug, it measured after 0.5 to 4 hrs; assay type: ADME, organism-based; conditions: in vivo, icv_or_intrathecal
Outline: (§1)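 Spinal nerve-ligated male Wistar rats, included only with ipsilateral withdrawal threshold < 8 g and no major impairment, dosed intrathecally. Mechanical thresholds (von Frey monofilaments on a metal grid) and radiant-heat paw withdrawal latency (20 s cut-off, mean of three trials 10 min apart) measured on both paws before and 0.5, 1, 2, 4 h after dosing. Thresholds converted to % MPE; two-way ANOVA.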

Mus musculus [5] = assay: Analgesic activity in sc dosed Swiss mouse assessed as inhibition of formalin-induced tonic pain administered 30 mins prior to formalin challenge measured from 20 to 40 mins relative to normal saline control; assay type: functional
Outline: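 Male Swiss mice, n = 6 per group. Dosed s.c. at 0.3-30 mg/kg in saline (10 mL/kg) 30 min before 10 µL of 5% formalin s.c. into the dorsal right hindpaw. Licking/biting time was pooled over 20-40 min as tonic pain. Values compared with saline control. Emax and ED50 taken from the dose-response. One-way ANOVA with Student-Newman-Keuls test.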

Rattus norvegicus [6] = assay: Analgesic activity in Wistar rat assessed as inhibition of formalin-induced paw flinch response in acute phase up to 3 ug, it administered as bolus injection 30 mins prior to formalin challenge measured within 10 mins relative to normal saline control; assay type: functional, organism-based
Outline: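 Intrathecally catheterized male Wistar rats (n = 6 per group) got a bolus of saline (10 µL) or compound (0.1–3 µg) 30 min before 50 µL 5% formalin sc into dorsal right hindpaw. Flinches counted in 1-min epochs every 10 min for 90 min; acute phase is the first 10 min. Compared with saline by one-way ANOVA and Student-Newman-Keuls test.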

Rattus norvegicus [7] = species on record: Rattus norvegicus; assay: Analgesic activity in Wistar rat spinal nerve ligation-induced neuropathic pain model assessed as reduction in heat hyperalgesia assessed as increase in ipsilateral paw withdrawal response at 30 ug, it measured after 1 hr; assay type: functional
Outline: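 Spinal nerve-ligated male Wistar rats, intrathecally catheterised; only those with ipsilateral withdrawal threshold <8 g were used. After intrathecal dosing, radiant heat was applied to the plantar hind paw and withdrawal latency read, cut-off 20 s. Each paw tested three times at 10-min intervals and averaged. n = 6. Read at 0.5, 1, 2 and 4 h.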

Rattus norvegicus [8] = species on record: Rattus norvegicus; assay: Analgesic activity in Wistar rat spinal nerve ligation-induced neuropathic pain model assessed as reduction in heat hyperalgesia assessed as increase in ipsilateral paw withdrawal response at 30 ug, it measured after 0.5 to 4 hrs; assay type: functional, organism-based; outline: as §1
Mus musculus [9] = assay: Analgesic activity in Swiss mouse assessed as inhibition of formalin-induced tonic pain at 10 mg/kg administered as oral gavage 30 mins prior to formalin challenge measured from 20 to 40 mins relative to normal saline control; assay type: functional; parameters: scale not given: the % may be the effect or the level left
Outline: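 Fasted male Swiss mice (18-22 g), n = 6. Dosed 10 mg/kg by oral gavage 30 min before 10 µL of 5% formalin in 0.9% saline injected s.c. into the dorsal right hindpaw. Licking/biting duration was scored manually and pooled over 20-40 min as tonic pain. Drug dissolved in normal saline at pH 7.3-7.5. Compared with a saline control group.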

Rattus norvegicus [10] = species on record: Rattus norvegicus; assay: Analgesic activity in Wistar rat spinal nerve ligation-induced neuropathic pain model assessed as reduction in mechanical allodynia assessed as increase in ipsilateral paw withdrawal response at 30 ug, it measured after 0.5 to 4 hrs; assay type: functional, organism-based; outline: as §1
Mus musculus [11] = assay: Attenuation of morphine analgesic tolerance in Swiss mouse assessed as latency of licking/biting/jumping at 10 ug, it bid coadministered with morphine at 12 hr intervals for 7 days by hot-plate test; assay type: functional, organism-based
Outline: (§2)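 Swiss mice (n = 6 per group) received intrathecal saline, morphine, or compound (10 µg) plus morphine twice daily, 12 h apart, for 7 days. On day 8, a single intrathecal saline or compound dose was given 15 min before saline or morphine challenge. Hot plate at 55 ± 0.1 °C with 40 s cut-off; lick/bite/jump latency read before and 0.5, 1, 2 h after injection on days 1, 3, 5, 7, 8. AUC0–2 h analysed by two-way ANOVA with Student-Newman-Keuls test.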

[12] = Apparent oral bioavailability in Swiss mouse at 10 mg/kg administered as oral gavage; assay type: ADME, organism-based; conditions: in vivo, read-out: Fapp
Rattus norvegicus [13] = assay: Analgesic activity in it dosed Wistar rat assessed as inhibition of formalin-induced paw flinch response in tonic phase administered as bolus injection 30 mins prior to formalin challenge measured from 10 to 90 mins relative to normal saline control; assay type: functional
Outline: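 Intrathecally catheterised male Wistar rats, n = 6 per group. A bolus of 0.1-3 µg was given intrathecally 30 min before 50 µL of 5% formalin s.c. into the dorsal right hindpaw. Flinches counted in 1-min epochs at 10-min intervals over 90 min. […] Saline (10 µL) group as control.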

Mus musculus [14] = assay: Reversal of morphine analgesic tolerance in 10 ug, it BID for 7 days morphine pre-treated Swiss mouse assessed as latency of licking/biting/jumping at 10 ug, it administered as single bolus injection 15 mins prior to morphine challenge on day 8 by hot-plate test; assay type: functional, organism-based; outline: as §2
Mus musculus [15] = assay: Analgesic activity in Swiss mouse assessed as inhibition of formalin-induced acute pain at 0.3 to 10 mg/kg, sc administered 30 mins prior to formalin challenge measured within 5 mins relative to normal saline control; assay type: functional, organism-based
Outline: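 Male Swiss mice (18e22 g), n = 6 per group; saline (10 mL/kg) or compound sc 30 min before 10 µL 5% formalin in 0.9% saline sc into dorsal right hindpaw. Licking/biting duration manually pooled over 0–5 min (acute phase) and compared with saline group; one-way ANOVA with Student-Newman-Keuls post-hoc test.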

Rattus norvegicus [16] = species on record: Rattus norvegicus; assay: Analgesic activity in Wistar rat spinal nerve ligation-induced neuropathic pain model assessed as reduction in mechanical allodynia assessed as increase in ipsilateral paw withdrawal response at 30 ug, it measured after 1 hr; assay type: functional
Outline: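 Spinal nerve-ligated male Wistar rats, intrathecally catheterised; only rats with threshold <8 g and no major impairment were included. After intrathecal dosing, ipsilateral hind-limb withdrawal threshold to monofilaments was measured on a metal grid after ≥30 min acclimation, at 0.5, 1, 2 and 4 h. n = 6. Results converted to %MPE against baseline.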

Rattus norvegicus [17] = assay: Analgesic activity in Wistar rat assessed as inhibition of NMDA-induced pain at 10 ug, it administered 30 mins prior to NMDA challenge measured for 10 mins; assay type: functional, organism-based
Outline: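 Male Wistar rats with lumbar intrathecal PE-10 catheters, placement checked by lidocaine-induced hind-limb paralysis; n = 6 per group. Intrathecal saline, MK-801 or compound 30 min before intrathecal NMDA (5 nmol). Scratching, biting and licking duration recorded for 10 min; means ± S.E.M., one-way ANOVA with Student-Newman-Keuls test versus saline.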

Rattus norvegicus [18] = assay: Analgesic activity in Wistar rat assessed as inhibition of NMDA-induced pain at 0.1 ug, it administered 30 mins prior to NMDA challenge measured for 10 mins; assay type: functional
Outline: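 Male Wistar rats (180-250 g), n = 6 per group, with intrathecal lumbar PE-10 catheters checked by lidocaine paralysis. Dosed 0.1 µg intrathecally 30 min before 5 nmol NMDA given intrathecally. Duration of scratching, biting and licking recorded for 10 min immediately after NMDA. Saline (10 µL) group as control. One-way ANOVA with Student-Newman-Keuls test.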

Sequence of D-amino-acid oxidase (Rattus norvegicus, UniProt O35078) (O35078 whole entry): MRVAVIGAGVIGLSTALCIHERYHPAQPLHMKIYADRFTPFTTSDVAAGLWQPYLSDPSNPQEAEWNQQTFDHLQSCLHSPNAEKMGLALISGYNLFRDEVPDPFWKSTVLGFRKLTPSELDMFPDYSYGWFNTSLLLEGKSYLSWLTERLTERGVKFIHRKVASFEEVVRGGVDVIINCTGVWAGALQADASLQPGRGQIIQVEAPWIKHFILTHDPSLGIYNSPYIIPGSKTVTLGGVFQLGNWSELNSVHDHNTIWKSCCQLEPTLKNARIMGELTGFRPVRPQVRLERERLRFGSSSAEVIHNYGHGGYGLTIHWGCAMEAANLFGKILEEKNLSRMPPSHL
Sequence of D-amino-acid oxidase (Homo sapiens, UniProt P14920) (P14920 whole entry): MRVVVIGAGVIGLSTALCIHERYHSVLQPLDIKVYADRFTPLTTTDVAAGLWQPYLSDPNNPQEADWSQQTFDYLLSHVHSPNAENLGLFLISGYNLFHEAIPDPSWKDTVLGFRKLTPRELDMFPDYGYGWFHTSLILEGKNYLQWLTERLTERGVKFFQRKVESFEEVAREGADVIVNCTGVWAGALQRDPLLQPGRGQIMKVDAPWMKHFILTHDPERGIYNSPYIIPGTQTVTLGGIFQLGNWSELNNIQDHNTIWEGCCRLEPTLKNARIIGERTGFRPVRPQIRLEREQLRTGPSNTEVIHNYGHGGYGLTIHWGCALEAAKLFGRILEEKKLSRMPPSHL
Sequence of D-amino-acid oxidase (Sus scrofa, UniProt P00371) (P00371 whole entry): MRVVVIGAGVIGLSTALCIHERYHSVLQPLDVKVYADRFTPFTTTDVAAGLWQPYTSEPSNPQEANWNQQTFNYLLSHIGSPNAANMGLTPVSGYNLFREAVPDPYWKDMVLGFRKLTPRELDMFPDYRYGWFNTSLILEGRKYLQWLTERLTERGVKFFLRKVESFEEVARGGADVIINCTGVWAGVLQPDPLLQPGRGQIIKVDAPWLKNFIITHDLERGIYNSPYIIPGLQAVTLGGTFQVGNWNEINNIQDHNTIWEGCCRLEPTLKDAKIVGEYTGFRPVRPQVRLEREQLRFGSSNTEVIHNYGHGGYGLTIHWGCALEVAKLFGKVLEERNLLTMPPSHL

| SMILES | IC50 (D-amino-acid oxidase [3]) [µM] | also measured |
| --- | --- | --- |
| O=c1[nH]c2nccc(Br)c2[nH]c1=O | 0.22 | IC50 (D-amino-acid oxidase [1]): 2.24 µM; IC50 (D-amino-acid oxidase [2]): 2.24 µM |
| CCOc1ccnc2[nH]c(=O)c(=O)[nH]c12 | > 100 | – |
| O=c1[nH]c2nccc(OCCc3ccccc3)c2[nH]c1=O | > 300 | – |
| Oc1nc2cc(Cl)cnc2nc1O | 6.7 | – |
| Cc1cnc2nc(O)c(O)nc2c1 | 36.7 | – |
| O=c1[nH]c2ccc(OCCc3ccccc3)nc2[nH]c1=O | > 300 | – |
| O=c1[nH]c2nccc(Cl)c2[nH]c1=O | 0.18 | Activity (Rattus norvegicus [4]): Non-toxic; Activity (Mus musculus [5]): Dose-dependent effect; ED50 (Mus musculus [5]): 1.8 mg/kg; Emax (Mus musculus [5]): 49%; Activity (Rattus norvegicus [6]): inactive; MPE (Rattus norvegicus [7]): 80.8%; Activity (Rattus norvegicus [8]): Active; Activity (Mus musculus [9]): 30%; IC50 (D-amino-acid oxidase [1]): 0.21 µM; Activity (Rattus norvegicus [10]): Active; Activity (Mus musculus [11]): Active; IC50 (D-amino-acid oxidase [2]): 0.14 µM; bioavailability [12]: 30%; Activity (Rattus norvegicus [13]): Dose-dependent effect; ED50 (Rattus norvegicus [13]): 0.25 µg; Emax (Rattus norvegicus [13]; Rattus norvegicus, Wistar): 67.1%; Activity (Mus musculus [14]): Active; Activity (Mus musculus [15]): inactive; MPE (Rattus norvegicus [16]): 54.4%; Activity (Rattus norvegicus [17]): inactive |
| Oc1nc2cc(Br)cnc2nc1O | 12.4 | – |
| Oc1nc2cccnc2nc1O | 5.7 | – |
| Cc1c(Br)cnc2nc(O)c(O)nc12 | 0.4 | – |
| CCOc1ccc2[nH]c(=O)c(=O)[nH]c2n1 | > 100 | – |
| O=c1[nH]c2nccc(OCc3ccccc3)c2[nH]c1=O | > 300 | – |
| O=c1[nH]c2ncc(Br)c(Br)c2[nH]c1=O | 0.53 | – |
| Oc1nc2ccccc2nc1O | 33.6 | – |
| Cc1c(Cl)cnc2nc(O)c(O)nc12 | 0.26 | IC50 (D-amino-acid oxidase [1]): 1.13 µM; IC50 (D-amino-acid oxidase [2]): 4.16 µM |
| CCc1ccnc2[nH]c(=O)c(=O)[nH]c12 | 2.4 | – |
| COC(=O)c1cnc2[nH]c(=O)c(=O)[nH]c2c1 | > 1000 | – |
| COc1ccc2nc(O)c(O)nc2n1 | > 100 | – |

| SMILES | IC50 (D-amino-acid oxidase [3]) [µM] | also measured |
| --- | --- | --- |
| COc1ccnc2[nH]c(=O)c(=O)[nH]c12 | 85.7 | – |
| O=c1[nH]c2cc(F)cnc2[nH]c1=O | 0.46 | – |
| Cc1c(F)cnc2[nH]c(=O)c(=O)[nH]c12 | 0.15 | IC50 (D-amino-acid oxidase [1]): 0.34 µM; IC50 (D-amino-acid oxidase [2]): 0.15 µM |
| O=c1[nH]c2nccc(C(F)(F)F)c2[nH]c1=O | 0.52 | – |
| O=c1[nH]c2nccc(OCCCc3ccccc3)c2[nH]c1=O | > 300 | – |
| Cc1ccc2nc(O)c(O)nc2n1 | 17.7 | – |
| Oc1nc2cc(C(F)(F)F)cnc2nc1O | 22.9 | – |
| Oc1nc2ccc(Cl)nc2nc1O | 20.3 | – |
| CC(C)Oc1ccnc2[nH]c(=O)c(=O)[nH]c12 | > 100 | – |
| O=C(O)c1cnc2[nH]c(=O)c(=O)[nH]c2c1 | > 1000 | – |
| O=c1[nH]c2ncc(Cl)c(Br)c2[nH]c1=O | 0.24 | IC50 (D-amino-acid oxidase [1]): 1.38 µM; IC50 (D-amino-acid oxidase [2]): 7.99 µM |
| O=c1[nH]c2ccc(OCc3ccccc3)nc2[nH]c1=O | > 300 | – |
| O=c1[nH]c2ncc(Br)c(Cl)c2[nH]c1=O | 0.48 | – |
| Cc1ccnc2[nH]c(=O)c(=O)[nH]c12 | 0.63 | – |
| Oc1noc2cc(Cl)ccc12 | 0.21 | IC50 (D-amino-acid oxidase [2]): 0.09 µM |
| C[C@]12N[C@H](Cc3ccccc31)c1ccccc12 [DIZOCILPINE] | – | inhibition (INH) (Rattus norvegicus [18]): 80% |
| O=c1[nH]c2nccc(Oc3ccccc3)c2[nH]c1=O | > 1000 | – |
| O=c1[nH]c2ncc(Cl)c(Cl)c2[nH]c1=O | 0.65 | – |
